According to PMC12239073 (Molecular Pharmaceutics, 2025):

Experiments:
[1] = pH of saturated solutions in biorelevant media; type: physicochemical; settings: 24 h, 37 °C, pH probe; for pH of saturated solution in FaSSGF: excess solid in FaSSGF, initial pH 1.6; for pH of saturated solution in FaSSGF / pH of saturated solution in FaSSIF / pH of saturated solution in FeSSIF: 350 rpm, n = 3; for pH of saturated solution in FaSSIF: excess solid in FaSSIF, initial pH 6.5; for pH of saturated solution in FeSSIF: excess solid in FeSSIF, initial pH 5.0
How it was run: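 Excess solid was added separately to 1 mL of each medium: FaSSIF (pH 6.5; NaTC 3 mM, lecithin 0.75 mM), FeSSIF (pH 5.0; 15 mM, 3.75 mM), FaSSGF (pH 1.6; 0.08 mM, 0.02 mM), or blank versions without NaTC and lecithin. Samples were shaken at 350 rpm for 24 h at 37 °C, then read with a pH probe. Triplicate; mean ± standard deviation, n = 3.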

Saturation = type: physicochemical; settings: 24 h, 37 °C, in words; for saturation solubility in gastric media, rank among the media: FaSSGF and blank FaSSGF, pH 1.6
[2] = approximate, from the literature; ref not given; cited from earlier work

Compound	pH of media in the presence of excess material, all media investigated ([1]; FaSSIF, FeSSIF, FaSSGF and blank equivalents)	saturation solubility in gastric media, rank among the media (Saturation)	pH of saturated solution in FaSSGF [1]	pH of saturated solution in FaSSIF [1]	pH of saturated solution in FeSSIF [1]	pKa [2]	saturation solubility in FaSSIF, rank among the media (Saturation; FaSSIF, pH 6.5)
insulin: recombinant human insulin procured from Merck KGaA, used as model peptide	did not appear to impact media pH	highest solubility	–	–	–	–	–
CCCCCCCCCC(=O)[O-].[Na+] [C10, sodium caprate]	–	–	9.2	9.0	8.8	approximately 5	–
O=C([O-])CCCCCCCNC(=O)c1ccccc1O.[Na+] [SNAC, salcaprozate sodium]	–	lowest	7.6	7.9	7.7	approximately 5	highest
